This passage reports MIC, IC50 and Activity results from ChEMBL document CHEMBL3351277, “Discovery and structure-activity relationship studies of irreversible benzisothiazolinone-based inhibitors against Staphylococcus aureus sortase A transpeptidase” (Bioorg Med Chem, 2014).

Experiment [1] relates to Staphylococcus epidermidis. As to the kind of experiment: Antibacterial activity against Staphylococcus epidermidis ATCC 12228 after 24 hrs by broth dilution method. It is filed as functional. The note with it: ATCC 12228, 24 h. Summed up: (§1)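 Broth microdilution, 0.1–500 µg/mL in Mueller Hinton broth for S. aureus and S. epidermidis and Luria Bertani broth for E. coli. Inoculum was log-phase culture at OD600 0.1, incubated 24 h at 37 °C, with growth read as A600. Triplicates, repeated three times.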
Background: Dilution methods test growth across graded concentrations, often in twofold steps.

The subject of the next experiment is Escherichia coli. As to the kind of experiment: Antibacterial activity against Escherichia coli ATCC 25922 after 24 hrs by broth dilution method. The class given is functional. To be noted: ATCC 25922, 24 h. In a few lines: as §1
For the next experiment, the target named is T1, Sortase A (Staphylococcus aureus, UniProt Q9S446).
T1 sequence (Q9S446 whole entry): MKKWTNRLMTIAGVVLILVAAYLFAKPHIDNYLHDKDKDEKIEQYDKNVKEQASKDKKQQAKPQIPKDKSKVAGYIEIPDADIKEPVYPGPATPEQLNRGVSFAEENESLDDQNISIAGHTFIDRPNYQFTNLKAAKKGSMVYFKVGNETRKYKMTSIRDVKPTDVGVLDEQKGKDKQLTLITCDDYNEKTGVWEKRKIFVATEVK
The experiment is described as follows: Inhibition of Staphylococcus aureus sortase A using dabcyl-QALPETGEE-edans as substrate incubated for 1 hr prior to substrate addition measured at 1 min interval for 1 hr by FRET analysis. In a few lines: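 Recombinant S. aureus SrtA catalytic domain (residues 1–59 deleted, C-terminal His6; E. coli BL21(DE3), Ni-NTA then gel filtration), 10 µM, preincubated 1 h at 37 °C with increasing inhibitor concentrations in 50 mM Tris-HCl pH 7.5, 5 mM CaCl2, 150 mM NaCl; then 20 µM substrate added. Fluorescence (ex 350/em 495 nm) read each minute for 1 h; progress curves constructed for IC50.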

The test system of the next experiment is Staphylococcus aureus. The experiment is described as follows: Antibacterial activity against Staphylococcus aureus ATCC 25904 after 24 hrs by broth dilution method. It is filed as functional. The note with it: ATCC 25904, 24 h. Summed up: as §1
The nature of experiment [2]: Cytotoxicity against Swiss mouse NIH/3T3 cells after 48 hrs by MTT assay. The class given is cell-based. To be noted: NIH3T3, 48 h. In a few lines: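 NIH 3T3 fibroblasts were seeded in DMEM with 10% FCS and rested 24 h, then exposed to graded compound concentrations for 48 h. Medium was replaced with phenol-red-free medium plus 1 mM MTT for 3 h, then 1% SDS–HCl was added for 4 h. A570 was read. IC50 was the 50% proliferation inhibition versus untreated control, from nonlinear dose–response regression.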
On the technique in general: Formazan colour is commonly taken as a measure of viable cells.

The target in experiment [3] is T2, Sortase A (Staphylococcus aureus) (UniProt Q9S446).
T2 sequence (whole entry): T1 sequence (Q9S446 whole entry)
The experiment is described as follows: Irreversible binding affinity to Staphylococcus aureus sortase A by 15N-1H HSQC NMR spectroscopy. Summed up:
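2D 15N–1H HSQC used 15N-labelled SrtAΔN59-6His (E. coli BL21(DE3), M9 with 15N-ammonium) at 0.3 mM. Buffer was 20 mM sodium acetate, 50 mM NaCl, 10 mM CaCl2, pH 6.0, 6% D2O. Inhibitor (100 mM stock in DMSO-d6) was added stepwise with a spectrum after each addition. Reversibility was checked by HSQC after dialysis against NMR buffer (100-fold dilution).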

Converted amounts (≈) assume the structure as drawn. The source made the active and inactive calls.

For orientation: MIC means the smallest concentration in the dilution series that meets the test's criterion for growth inhibition. Read a high MIC as a need for much substance. A word on the IC50: it is the concentration that gives 50% inhibition. In the case of `COC(=O)C12CC3CC(CC(N)(C3)C1)C2.Cl`, the MIC (in experiment [1]; with Escherichia coli; against Staphylococcus aureus) was > 2030 µM in each case. In addition, the half-maximal inhibitory concentration (IC50) entry is “Not Active” at Sortase A and 2290 µM in experiment [2].
As for `CC12CC3(C)CC(O)(C1)CC(NC(=O)CCn1sc4cccc(F)c4c1=O)(C2)C3`, the minimum inhibitory concentration (MIC) in experiment [1] is 38.2 µM (≈ 16 µg/mL); in the experiment with Escherichia coli, > 1190 µM; against Staphylococcus aureus, 38.2 µM (≈ 16 µg/mL). For the same compound, the IC50 was 3.96 µM at Sortase A (read-out: IC50) and 2.17 µM in experiment [2].
Take `C=CS(=O)(=O)c1ccccc1` [(ETHENYLSULFONYL)BENZENE]: the MIC (in experiment [1]; against Escherichia coli; with Staphylococcus aureus) was > 2960 µM throughout. In experiment [2], this compound came in with a half-inhibitory concentration (IC50) of 7.91 µM.
On to `O=C(Cn1sc2ccccc2c1=O)NC12CC3CC(CC(C3)C1)C2`, for which the minimum inhibitory concentration (MIC) in experiment [1] is 1.46 µM (≈ 0.5 µg/mL); with Escherichia coli, > 1500 µM; in the experiment with Staphylococcus aureus, 2.92 µM (≈ 1 µg/mL). Besides, the half-maximal inhibitory concentration (IC50) on Sortase A (read-out: IC50) stood at 6.11 µM; in experiment [2], 1.27 µM. The result in experiment [3] was Active.
As to `O=C(CCn1sc2cccc(F)c2c1=O)NNC(=O)C12CC3CC(CC(C3)C1)C2`, the minimum inhibitory concentration (MIC) is 19.2 µM (≈ 8 µg/mL) in experiment [1], > 1200 µM against Escherichia coli and 38.3 µM (≈ 16 µg/mL) against Staphylococcus aureus. The half-maximal inhibitory concentration (IC50) at Sortase A (read-out: IC50) worked out at 3.39 µM; in experiment [2] it was 1.67 µM.
In the case of `O=C(CN1Cc2ccccc2C1=O)NC12CC3CC(CC(C3)C1)C2`, the MIC (in experiment [1]; against Escherichia coli; in the experiment with Staphylococcus aureus) was > 1540 µM in each case. Besides, the IC50 entry against Sortase A was “Not Active”; in experiment [2], 263 µM.
For the compound `COC(=O)C12CC3CC(CC(NC(=O)CCn4sc5ccccc5c4=O)(C3)C1)C2`, the MIC in experiment [1] was 19.3 µM (≈ 8 µg/mL); with Escherichia coli, > 1210 µM; in the experiment on Staphylococcus aureus, 38.6 µM (≈ 16 µg/mL). Also, the concentration for half-maximal inhibition (IC50) on Sortase A (read-out: IC50) is 5.08 µM; in experiment [2], 12.1 µM.
For `O=C(CCn1sc2ccccc2c1=O)NC12CC3CC(CC(C3)C1)C2`, in that order: 5.61 µM (≈ 2 µg/mL), > 1400 µM, 22.4 µM (≈ 8 µg/mL), 3.81 µM and 5.95 µM.
Consider `CC12CC3CC(C)(C1)CC(NC(=O)Cn1sc4ccccc4c1=O)(C3)C2`, for which the values for the MIC (in experiment [1]; with Escherichia coli; in the experiment on Staphylococcus aureus) were 43.2 µM (≈ 16 µg/mL), > 1350 µM and 86.4 µM (≈ 32 µg/mL), respectively. For the same compound, the half-inhibitory concentration (IC50) on Sortase A (read-out: IC50) stood at 4.99 µM; in experiment [2], 4.09 µM.
For `O=C(CCn1sc2cccc(F)c2c1=O)NC12CC3CC(CC(O)(C3)C1)C2`, in that order: 164 µM (≈ 64 µg/mL), > 1280 µM, 164 µM (≈ 64 µg/mL), 6.26 µM and 1.34 µM.
For `CC12CC3(C)CC(O)(C1)CC(NC(=O)CCn1sc4ccccc4c1=O)(C2)C3`, in that order: 40 µM (≈ 16 µg/mL), > 1250 µM, 40 µM (≈ 16 µg/mL), 7.06 µM and 7.52 µM.
For `CC12CC3(C)CC(O)(C1)CC(NC(=O)Cn1sc4ccccc4c1=O)(C2)C3`, in that order: 20.7 µM (≈ 8 µg/mL), > 1290 µM, 20.7 µM (≈ 8 µg/mL), 3.87 µM and 1.33 µM.
As to `O=C(O)CCn1sc2ccccc2c1=O`, the figures for the MIC (in experiment [1]; against Escherichia coli; in the experiment with Staphylococcus aureus) were 287 µM (≈ 64 µg/mL), 71.7 µM (≈ 16 µg/mL) and 287 µM (≈ 64 µg/mL), respectively. In addition, the half-inhibitory concentration (IC50) stood at 12.8 µM on Sortase A (read-out: IC50) and 21.8 µM in experiment [2].
Regarding `Cl.NC12CC3CC(CC(C3)C1)C2` [AMANTADINE HYDROCHLORIDE], the MIC (in experiment [1]; with Escherichia coli; with Staphylococcus aureus) was > 2660 µM each time. Also, the concentration for half-maximal inhibition (IC50) result on Sortase A is “Not Active”; in experiment [2], 2290 µM.
On to `CC12CC3CC(C)(C1)CC(NC(=O)CCn1sc4ccccc4c1=O)(C3)C2`, for which the results for the MIC (in experiment [1]; with Escherichia coli; in the experiment with Staphylococcus aureus) were 20.8 µM (≈ 8 µg/mL), > 1300 µM and 20.8 µM (≈ 8 µg/mL), respectively. Also, the IC50 at Sortase A (read-out: IC50) was determined as 4.62 µM; in experiment [2], 4.23 µM.
For the compound `O=C(CCn1sc2ccccc2c1=O)NNC(=O)C12CC3CC(CC(C3)C1)C2`, the figures for the MIC (in experiment [1]; against Escherichia coli; with Staphylococcus aureus) were 10 µM (≈ 4 µg/mL), > 1250 µM and 20 µM (≈ 8 µg/mL), respectively. Moreover, the IC50 at Sortase A (read-out: IC50) was found to be 4.22 µM; in experiment [2] it was 12.2 µM.
For `O=C(CCn1sc2ccccc2c1=O)NC12CC3CC(CC(O)(C3)C1)C2`, in that order: 85.9 µM (≈ 32 µg/mL), > 1340 µM, 43 µM (≈ 16 µg/mL), 6.44 µM and 7.13 µM.
As to `O=C(Cn1sc2ccccc2c1=O)NNC(=O)C12CC3CC(CC(C3)C1)C2`, the MIC in experiment [1] was 10.4 µM (≈ 4 µg/mL); in the experiment on Escherichia coli, > 1300 µM; against Staphylococcus aureus it was 41.5 µM (≈ 16 µg/mL). The IC50 was 3.8 µM on Sortase A (read-out: IC50) and 14.4 µM in experiment [2].
For `CC12CC3CC(C)(C1)CC(NC(=O)CCn1sc4cccc(F)c4c1=O)(C3)C2`, the results for the MIC (in experiment [1]; in the experiment on Escherichia coli; in the experiment with Staphylococcus aureus) were 2.48 µM (≈ 0.998 µg/mL), > 1240 µM and 39.7 µM (≈ 16 µg/mL), respectively. Moreover, the figures for the 50% inhibitory concentration (IC50) (at Sortase A (read-out: IC50); in experiment [2]) were 4.07 µM and 9.89 µM, respectively.
For `O=C(CCn1sc2cccc(F)c2c1=O)NC12CC3CC(CC(C3)C1)C2`, in that order: 10.7 µM (≈ 4 µg/mL), > 1340 µM, 85.5 µM (≈ 32 µg/mL), 4.01 µM and 0.9 µM.
For `COC(=O)C12CC3CC(CC(NC(=O)CCn4sc5cccc(F)c5c4=O)(C3)C1)C2`, in that order: 18.5 µM (≈ 8 µg/mL), > 1160 µM, 37 µM (≈ 16 µg/mL), 5.06 µM and 8.02 µM.
For `CN(C)CCC(=O)c1ccc(Cl)c(Cl)c1`, in that order: 56.6 µM (≈ 13.9 µg/mL), > 1770 µM, 113 µM (≈ 27.9 µg/mL), 16.9 µM and 9.71 µM.
